ChEMBL document CHEMBL1156265, “Furo[2,3-b]pyridine-based cannabinoid-1 receptor inverse agonists: synthesis and biological evaluation. Part 1” (Bioorg Med Chem Lett, 2010)

What was measured:
Rattus norvegicus [1] = test: Reduction of body weight in rat at 1 mg/kg, po after 13 days relative to control; format: functional; design: scale not given: the % may be the effect or the level left
Procedure, shortened: (§1)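 Chronic study in diet-induced obese rats with daily oral dosing at 1 mg/kg (for some compounds 0.1 and 0.3 mg/kg as well). Body weight change and cumulative food intake suppression were measured relative to vehicle. The 14-day study ended 18 h after the day-14 dose; one study ended on day 13.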

Rattus norvegicus [2] = test: Reduction of body weight in DIO rat assessed as weight change at 1 mg/kg, po daily measured 18 hrs post dose on day 13; format: functional; design: scale not given: the % may be the effect or the level left; procedure, shortened: as §1
Rattus norvegicus [3] = test: Suppression of cumulative food intake in rat at 1 mg/kg, po after 13 days relative to control; format: functional; procedure, shortened: as §1
[4] = Half life in dog; format: ADME, organism-based, Canis lupus familiaris; conditions: in vivo
Procedure, shortened: (§2)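 PK in dog and rhesus macaque. Bioavailability, plasma clearance (mL/min/kg) and terminal half-life derived from plasma drug levels.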

[5] = Drug level in rat brain at 1 mg/kg, iv after 4 hrs; format: ADME, organism-based; design: dose 1 mg/kg, route intravenous; conditions: read-out: Drug uptake
[6] = Bioavailability in rat; format: ADME, organism-based; conditions: in vivo
[7] = Half life in rhesus monkey; format: ADME, organism-based, Macaca mulatta; conditions: in vivo; procedure, shortened: as §2
[8] = Ratio of drug level in brain to plasma in rat at 1 mg/kg, iv after 4 hrs; format: ADME, organism-based; design: dose 1 mg/kg, route intravenous
Cannabinoid receptor 2 = Cannabinoid receptor 2 (Homo sapiens, UniProt P34972); test: Inhibition of human CB2 receptor
[9] = Bioavailability in dog; format: ADME, organism-based, Canis lupus familiaris; conditions: in vivo; procedure, shortened: as §2
[10] = Drug level in rat plasma at 1 mg/kg, iv after 4 hrs; format: ADME, organism-based; design: dose 1 mg/kg, route intravenous; conditions: read-out: Drug uptake
[11] = Half life in rat; format: ADME, organism-based; conditions: in vivo
[12] = Bioavailability in rhesus monkey; format: ADME, organism-based, Macaca mulatta; conditions: in vivo; procedure, shortened: as §2
Rattus norvegicus [13] = test: Suppression of food intake in DIO rat at 0.1 mg/kg, po relative to control; format: functional
Procedure, shortened: (§3)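 Acute study in diet-induced obese rats. A single oral dose was given and rats were monitored for 18 h. Food intake suppression and body weight change were measured relative to vehicle-treated controls.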

Rattus norvegicus [14] = test: Suppression of food intake in DIO rat at 0.3 mg/kg, po relative to control; format: functional; procedure, shortened: as §3
Rattus norvegicus [15] = test: Reduction of body weight in DIO rat assessed as weight change at 0.1 mg/kg, po after 18 hrs; format: functional; procedure, shortened: as §3
[16] = Plasma clearance in rat; format: ADME, organism-based
[17] = Plasma clearance in rhesus monkey; format: ADME, organism-based, Macaca mulatta; procedure, shortened: as §2
[18] = Plasma clearance in dog; format: ADME, organism-based, Canis lupus familiaris; procedure, shortened: as §2
Rattus norvegicus [19] = test: Reduction of body weight in DIO rat assessed as weight change at 0.3 mg/kg, po after 18 hrs; format: functional; procedure, shortened: as §3
Cannabinoid receptor 1 = Cannabinoid receptor 1 (Homo sapiens, UniProt P21554); test: Inhibition of human CB1 receptor
Chain of Cannabinoid receptor 1 (P21554 whole entry): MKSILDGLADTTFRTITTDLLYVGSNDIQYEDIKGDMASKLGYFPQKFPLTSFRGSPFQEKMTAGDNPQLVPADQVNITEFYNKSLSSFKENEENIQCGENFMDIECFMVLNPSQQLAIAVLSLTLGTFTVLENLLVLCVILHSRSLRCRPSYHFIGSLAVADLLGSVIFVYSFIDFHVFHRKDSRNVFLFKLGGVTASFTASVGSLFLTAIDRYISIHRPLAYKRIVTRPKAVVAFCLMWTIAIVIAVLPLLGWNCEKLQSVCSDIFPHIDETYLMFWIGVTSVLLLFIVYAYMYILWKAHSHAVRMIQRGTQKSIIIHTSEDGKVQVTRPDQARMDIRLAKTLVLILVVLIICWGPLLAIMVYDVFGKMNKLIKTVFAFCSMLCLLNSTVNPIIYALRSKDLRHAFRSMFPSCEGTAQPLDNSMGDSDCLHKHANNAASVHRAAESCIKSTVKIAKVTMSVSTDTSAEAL

Chain of Cannabinoid receptor 2 (P34972 whole entry): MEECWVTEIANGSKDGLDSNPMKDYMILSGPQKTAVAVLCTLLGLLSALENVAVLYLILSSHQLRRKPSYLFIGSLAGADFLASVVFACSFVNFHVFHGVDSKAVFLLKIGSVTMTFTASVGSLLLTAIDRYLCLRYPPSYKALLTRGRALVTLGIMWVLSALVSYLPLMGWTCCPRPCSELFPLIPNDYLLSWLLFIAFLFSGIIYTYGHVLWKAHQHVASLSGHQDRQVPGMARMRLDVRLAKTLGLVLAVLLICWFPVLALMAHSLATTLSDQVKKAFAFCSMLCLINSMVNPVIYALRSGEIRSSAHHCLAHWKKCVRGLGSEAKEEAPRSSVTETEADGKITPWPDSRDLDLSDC

## C[C@H](NC(=O)C(C)(C)Oc1ccc(C(F)(F)F)cn1)[C@@H](Cc1ccc(Cl)cc1)c1cccc(C#N)c1 [TARANABANT]
Rattus norvegicus [1]
  Activity: 6%
Rattus norvegicus [2]
  Activity: 6%
Rattus norvegicus [3]
  Activity: 21%

## CC(=O)Nc1c(C(=O)C(C)(C)O)oc2nc(-c3ccccc3Cl)c(-c3ccc(Cl)cc3)cc12
[4]
  half-life: 26 h
[5]
  concentration at 4 h: 56 nM
[6]
  bioavailability: 61%
[7]
  half-life: 45 h
[8]
  Kp at 4 h: 0.77
Cannabinoid receptor 2
  IC50: 5400 nM
[9]
  bioavailability: 87%
[10]
  concentration at 4 h: 72 nM
[11]
  half-life: 4.8 h
[12]
  bioavailability: 100%
Rattus norvegicus [13]
  Activity: 28%
Rattus norvegicus [14]
  Activity: 41%
Rattus norvegicus [15]
  Activity: -1 g
[16]
  clearance: 16 mL/min/kg
[17]
  clearance: 2.8 mL/min/kg
[18]
  clearance: 5 mL/min/kg
Rattus norvegicus [19]
  Activity: -1 g
Cannabinoid receptor 1
  IC50: 5.4 nM
